MEKK2 WT-MEK5 – raises or lowers MEK5 binding to wildtype human MEKK2 PB1 domain | Q9Y2U5 | bead flow cytometry, Alexa488-MEK5 binding to MEKK2 WT; actives lie on both sides | binding response (% of control), % at 10 µM | actives 1.1% (n = 290,000); in the data active = binding response below about 67% or above about 130%; inconclusive = no clear call, values can overlap the other calls; inactive = in between
MEKK2mut PB1 HTS – signal of MEK5 binding to mutant human MEKK2 PB1 domain; bead flow cytometry, Alexa488-MEK5 binding to MEKK2 mutant; percent response, % at 10 µM; actives 0.35% (n = 290,000); AID 1530; in the data active = percent response above about 24%, passing the limit was not always enough
UBC13 polyUb – human UBC13 polyubiquitination inhibition | inhibition, % at 20 µM | UBC13 polyubiquitin chain formation, TR-FRET | actives 0.47% (n = 330,000) | AID 485273 | P61088; in the data active = inhibition above about 45%, passing the limit was not always enough; inconclusive = no clear call, values can overlap the other calls
MEKK3 PB1 HTS – MEKK3-MEK5 PB1 interaction, increase or decrease; Q99759; bead-based flow cytometry, Alexa488-MEK5 binding to MEKK3; actives lie on both sides; 0 = blocked by unlabeled MEK5, 100 = vehicle; binding response (% of control), % at 10 µM; actives 1.4% (n = 290,000);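 active = binding response more than 3 SD above or below the average of its plate-row segment, actives on both sides; inconclusive = wells at one plate position flagged as instrument error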;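 note: Alexa488 bead fluorescence after subtracting the streptavidin-only scavenger bead signal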
Pemphigus Ab inh – inhibitors of pemphigus antibody binding to human desmoglein-3; DSG3-coupled beads, scFv-anti-DSG3-GFP binding, flow cytometry; stronger effect = lower value; binding (percent of control), % at 10 µM; AID 588358; actives 0.48% (n = 310,000);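 active = binding more than 3 SD below its plate's average and above zero; inconclusive = below that plate limit but binding exactly zero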;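 note: hits lower antibody fragment binding to DSG3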
Apaf-1 inh – inhibitors of human Apaf-1 apoptosome | O14727 | reconstituted apoptosome caspase-3 activity, DEVD-Rh110 fluorescence | inhibition, % at 20 µM | actives 0.71% (n = 330,000); active = inhibition of at least 40% at 20 µM
Target sequence (O14727 whole entry, looked up): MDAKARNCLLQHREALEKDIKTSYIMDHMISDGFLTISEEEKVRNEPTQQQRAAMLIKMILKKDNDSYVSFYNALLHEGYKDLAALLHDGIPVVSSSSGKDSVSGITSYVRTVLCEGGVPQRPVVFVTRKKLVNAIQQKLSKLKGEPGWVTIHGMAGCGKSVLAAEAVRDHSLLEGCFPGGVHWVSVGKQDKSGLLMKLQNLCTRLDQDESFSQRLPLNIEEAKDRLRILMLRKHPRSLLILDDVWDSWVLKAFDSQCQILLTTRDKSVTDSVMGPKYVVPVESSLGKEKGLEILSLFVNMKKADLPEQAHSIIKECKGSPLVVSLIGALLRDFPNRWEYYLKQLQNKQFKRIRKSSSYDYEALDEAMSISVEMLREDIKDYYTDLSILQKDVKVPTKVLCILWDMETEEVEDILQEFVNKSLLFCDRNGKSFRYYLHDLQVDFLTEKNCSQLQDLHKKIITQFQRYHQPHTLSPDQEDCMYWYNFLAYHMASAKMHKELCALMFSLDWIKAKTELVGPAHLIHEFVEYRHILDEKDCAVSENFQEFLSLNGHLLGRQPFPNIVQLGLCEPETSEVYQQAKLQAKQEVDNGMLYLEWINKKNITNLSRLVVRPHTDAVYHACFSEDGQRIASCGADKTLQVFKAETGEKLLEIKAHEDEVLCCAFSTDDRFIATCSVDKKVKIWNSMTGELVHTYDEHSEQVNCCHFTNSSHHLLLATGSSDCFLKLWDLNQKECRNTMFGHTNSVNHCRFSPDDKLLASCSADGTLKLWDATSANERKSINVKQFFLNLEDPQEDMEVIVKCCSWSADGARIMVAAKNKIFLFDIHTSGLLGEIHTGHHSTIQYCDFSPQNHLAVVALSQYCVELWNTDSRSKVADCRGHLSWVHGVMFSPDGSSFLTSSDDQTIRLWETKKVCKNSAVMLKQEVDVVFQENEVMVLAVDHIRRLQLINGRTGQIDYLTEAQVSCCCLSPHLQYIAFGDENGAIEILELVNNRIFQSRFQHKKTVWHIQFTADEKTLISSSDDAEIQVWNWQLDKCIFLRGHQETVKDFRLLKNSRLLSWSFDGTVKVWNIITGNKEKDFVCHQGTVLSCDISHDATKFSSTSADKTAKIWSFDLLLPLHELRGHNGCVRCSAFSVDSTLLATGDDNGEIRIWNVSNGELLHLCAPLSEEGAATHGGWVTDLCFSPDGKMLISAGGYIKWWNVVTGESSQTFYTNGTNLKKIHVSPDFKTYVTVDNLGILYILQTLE
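Material: biochemical Apaf-1 apoptosome reconstitution. Medium: Hepes buffer, pH 7.5. Also added: cytochrome c activation, bis-DEVD rhodamine 110 substrate. Timing: 30 min compound preincubation, 50 min activation, room temperature. Measured by: rhodamine 110 fluorescence at Ex 480/Em 540 nm.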
MEKK2wt confirm – raises or lowers MEK5 binding to wildtype human MEKK2, retest. shares compounds with MEKK3 PB1 HTS. bead flow cytometry, Alexa488-MEK5 binding to MEKK2 WT; actives lie on both sides. binding response (% of control), % at 10 µM. actives 2.4% (n = 5,900). AID 1892; in the data active = binding response below about 16% or above about 210%; inactive = in between
MEKK2mut confirm – signal of MEK5 binding to mutant human MEKK2, retest. actives 2% (n = 5,900). percent response, % at 10 µM. AID 1893. bead flow cytometry, Alexa488-MEK5 binding to MEKK2 mutant. shares compounds with MEKK3 PB1 HTS; in the data active = percent response mostly above about 71%, no sharp cut-off; inactive = mostly below about 38%;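 note: higher means compound restores mutant binding toward wildtype level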
MEKK3 confirm – confirmation of inhibitors of MEK5 binding to human MEKK3; shares compounds with MEKK3 PB1 HTS; bead flow cytometry, Alexa488-MEK5 binding to MEKK3; stronger effect = lower value; binding response (% of control), % at 10 µM; actives 1.8% (n = 5,900); AID 1894;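 active = binding response below 72% of control, or above a set upper limit, though filed actives all read lower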
Numbers stand for hits; - = inactive; ? = inconclusive; . = not tested or not shown; [ ] = dose if it differs, or a comment. Compounds with a hit are over-represented: about 3.2% of the library has one in this group of screens.

SMILES	MEKK2 WT-MEK5	MEKK2mut PB1 HTS	UBC13 polyUb	MEKK3 PB1 HTS	Pemphigus Ab inh	Apaf-1 inh	MEKK2wt confirm	MEKK2mut confirm	MEKK3 confirm
Cc1cccc(CSc2nc3c(c(=O)[nH]2)CCC3)c1	-	-	-	134	-	-	-	-	-
CC1(c2ccc3ccccc3c2)NC(=O)N(CC(=O)N2CCN(Cc3ccc(C#N)cc3)CC2)C1=O (stereo not drawn)	.	.	-	.	-	-	.	.	.
CCCCOc1ccc(C)cc1CN(CCO)CCO	-	-	-	-	-	-	.	.	.
Cc1ccc(CNC(=O)COC(=O)CSc2ccc(Br)cc2C)cc1	-	-	-	130	-	-	-	-	-
COCc1cc(C)n(CC(=O)Nc2ccccc2C(=O)OC)c(=O)c1C#N	2.0[inhibitor]	-	-	2.0[inhibitor]	-	-	-	-	-
CCOc1ccccc1C(=O)Nc1ccc(S(=O)(=O)N2CCOCC2)cc1	-	-	-	-	-	-	.	.	.
CC(C)Cc1cc(C(=O)Nc2ccc(F)cc2F)no1	-	-	-	-	-	-	.	.	.
c1cc2c(cc1C1CCCCC1)c1c3n2CCN=C3CCC1	135	-	-	-	-	-	-	-	-
NC(=O)CC(NC(=O)c1cccc(Br)c1)c1ccc(N2CCCCCC2)c([N+](=O)[O-])c1 (stereo not drawn)	-	-	-	-	-	-	.	.	.
CC1CCN(S(=O)(=O)c2ccc(NC(=O)CN3CCCC(C)C3)cc2)CC1 (stereo not drawn)	24[inhibitor]	-	-	15[inhibitor]	-	-	-	-	-
C#CCOCCOCCOCCNc1nc(N2CCN(C(=O)[C@H]([C@@H](C)CC)n3cc([C@@H](N)CC(C)C)nn3)CC2)nc(N2CCN(C(=O)[C@H](Cc3cc4ccccc4[nH]3)n3cc([C@@H](N)CC(C)C)nn3)CC2)n1	151	52	-	-	.	58	252	169	-
COc1ccc(-c2csc(N3CCN(S(=O)(=O)c4ccc5c(c4)NC(=O)CO5)CC3)n2)cc1	-	-	-	-	-	-	.	.	.
Cc1cccc(N=C2Sc3nc4c(C)c(C)ccc4cc3CN2CCN2CCOCC2)c1	144.0	24.0	-	-	-	-	-	-	-
CC(=O)O[C@H]1[C@H](C)OC=C[C@@H]1OC(C)=O	151	-	-	-	-	-	-	-	-
Cc1cc2ccccc2n1CCNC(=O)c1cccs1	9.0[inhibitor]	-	-	34[inhibitor]	61	-	-	-	70
Cc1ccc(NS(=O)(=O)c2c(C(=O)N3CCCCCC3)c(C)n(C)c2C)c(C)c1	-	-	-	-	-	-	.	.	.
COc1ccc(N2C(=O)/C(=C/c3cccnc3)NC2=S)cc1	-	-	-	138.0	-	-	-	-	-
COc1ccc(-c2nc(CN3CCN(c4cc(C)nc(C)c4)CC3)c(C)o2)c2ccccc12	158.0	-	-	-	-	-	-	-	-
C[C@H](CO)N1C[C@H](C)[C@@H](CN(C)S(C)(=O)=O)OCc2cnnn2CCCC1=O	.	.	.	.	-	.	.	.	.
CC(=O)Oc1c2occc2cc2ccc(=O)oc12	-	-	-	-	-	-	.	.	.

Screening results deposited in PubChem by several laboratories.
